Reference: ChEMBL document CHEMBL1153167, “Gastroprotective flavonoid constituents from Oroxylum indicum Vent” (Bioorg Med Chem Lett, 2010)
Activity calls are given as the source filed them. The calls are words filed in the database; no cut-off is given here.

What was measured:
Assay type in all cases: functional, organism-based
Design in all cases: dose 25 mg/kg
Rattus norvegicus [1] = assay: Gastroprotective activity against pylorus ligation-induced ulcer in 48 hrs fasted Wistar rat at 25 mg/kg rat pretreated 1 hr before pylorus ligation measured after 4 hrs
In short: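 Rats fasted 48 h, six per group, were dosed as a 1% Tween-80 suspension at 1 mL per rat. After 1 h the pylorus was ligated under anesthesia. Animals were killed 4 h after ligation for evaluation. Read-out is % protection, mean ± SD.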

Rattus norvegicus [2] = assay: Gastroprotective activity against cold restraint-induced ulceritis in Wistar rat at 25 mg/kg, po pretreated before cold restraination measured after 2 hrs
In short: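 After the oral dose, rats (six per group) were restrained at 4 °C for 2 h. The stomach was then opened along the greater curvature and severity was scored as mean ulcer index. Read-out is % protection, mean ± SD.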

Rattus norvegicus [3] = assay: Gastroprotective activity against ethanol-induced ulceritis in 48 hrs fasted Wistar rat at 25 mg/kg, po pretreated 1 hr before ethanol challenge followed by pylorus ligation measured after 4 hrs
In short: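 Rats fasted 48 h, six per group, were dosed orally. Ethanol was given intragastrically 1 h later. One hour after the ethanol, the pylorus was ligated under anesthesia. Animals were killed 4 h after ligation and ulcers were indexed. Read-out is % protection, mean ± SD.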

Rattus norvegicus [4] = assay: Gastroprotective activity against aspirin-induced ulceritis in Wistar rat at 25 mg/kg, po pretreated 5 days before aspirin challenge measured after 24 hrs of fasting
In short: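 Rats, six per group, were dosed with test sample for five days, then given aspirin 200 mg/kg body weight suspended in 1% Tween-80. They were fasted 24 h and killed by cervical dislocation. Stomachs were opened along the greater curvature, washed with lukewarm saline and scored for ulcer index under a dissecting microscope. Read-out is % protection, mean ± SD.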

Row | SMILES | Activity (Rattus norvegicus [1]) | Activity (Rattus norvegicus [2]) | Activity (Rattus norvegicus [3]) | Activity (Rattus norvegicus [4])
1 | COc1cc(O)c2c(=O)cc(-c3c(OC)cccc3O[C@H]3O[C@@H](CO)[C@H](O)[C@@H](O)[C@@H]3O)oc2c1 | inactive | inactive | inactive | inactive
2 | COc1c(O)cc2c(c1O)C(=O)C[C@@H](c1ccccc1)O2 | Active | Active | Active | Active
3 | O=c1cc(-c2ccccc2)oc2cc(O)cc(O)c12 | Active | Active | Active | Active
4 | COc1ccc(-c2cc(=O)c3c(O)cc(OC)cc3o2)cc1 | inactive | inactive | inactive | inactive
5 | COc1cc(O)c2c(=O)cc(-c3ccccc3)oc2c1 | inactive | inactive | inactive | inactive
6 | COc1c(O)cc2oc(-c3ccccc3)cc(=O)c2c1O | Active | Active | Active | Active
